The assay addresses Melanin-concentrating hormone receptor 1 (Rattus norvegicus, UniProt P97639). Put plainly: Binding affinity to rat MCH1 receptor. Put shortly: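 Membranes from mammalian cells stably transfected with rat MCH1 receptor, prepared by nitrogen cavitation (900 psi, ice, 30 min) and differential centrifugation (800g, then 38 000g). Radioligand competition at equilibrium in 50 mM HEPES pH 7.0, 10 mM MgCl2, 2 mM EGTA. Hits were taken to 12-point dose-response curves to derive Ki. Bound and free were separated by filtration over PEI-treated GF-C filters and counted by scintillation.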

In ChEMBL document CHEMBL1149310, “A screening library for peptide activated G-protein coupled receptors. 1. The test set” (J Med Chem, 2004) one finds Ki data, which are given here for 14 molecules.

Melanin-concentrating hormone receptor 1, sequence (P97639 whole entry): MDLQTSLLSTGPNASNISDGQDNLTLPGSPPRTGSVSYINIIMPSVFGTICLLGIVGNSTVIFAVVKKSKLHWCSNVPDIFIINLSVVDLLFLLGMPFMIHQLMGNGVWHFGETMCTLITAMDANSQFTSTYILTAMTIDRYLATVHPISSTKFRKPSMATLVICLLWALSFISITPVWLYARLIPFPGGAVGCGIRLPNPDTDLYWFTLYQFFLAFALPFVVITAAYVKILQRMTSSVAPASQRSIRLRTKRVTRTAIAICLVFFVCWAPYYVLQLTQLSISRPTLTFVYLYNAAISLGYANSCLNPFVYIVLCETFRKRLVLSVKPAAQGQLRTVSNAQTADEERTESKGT

In turn, `O=C(Cc1ccc(Oc2ccccc2)cc1)NC1CCN(Cc2ccc(Cl)c(Cl)c2)C1` (centres undefined) had a Ki of 0.51 µM.
For `O=C(Cc1ccc2c(c1)OCO2)NC1CCN(Cc2ccc(Cl)c(Cl)c2)C1` (centres undefined), the Ki was 0.63 µM.
`O=C(Cc1ccccc1)NC1CCN(Cc2ccc(Cl)c(Cl)c2)C1` (centres undefined) yielded an inhibition constant (Ki) of 0.98 µM. This Ki is about 1.6-fold higher than that of the molecule before.
As to `Clc1ccc(-c2ccc(CNC3CCN(CC(c4ccccc4)c4ccccc4)C3)o2)cc1` (centres undefined), affinity was put at a Ki of 1.7 µM.
In turn, `O=C(Cc1csc2ccccc12)NC[C@@H]1CCCN1Cc1ccc(Cl)c(Cl)c1` yielded a Ki of 6 µM.
In turn, `O=C(Cc1ccccc1)NC1CCN(Cc2ccccc2)C1` (centres undefined) yielded a Ki of more than 10 µM.
For the molecule `O=C(Cc1ccccc1)NC1CCN(CCc2ccccc2)C1` (centres undefined), the Ki was more than 10 µM.
The same measure for `O=C(CCc1ccccc1)NC1CCN(Cc2ccc(Cl)c(Cl)c2)C1` (centres undefined): more than 10 µM; for `O=C(Cc1csc2ccccc12)NC1CCN(Cc2ccc(Cl)c(Cl)c2)C1` (centres undefined): 0.36 µM; for `CC(CCN1CCC(NCc2ccc(-c3ccc(Cl)cc3)o2)C1)CC(C)(C)C` (centres undefined): 5 µM.
Molecule `COCC1=C(C(=O)OC)[C@H](c2ccc(F)c(F)c2)N(C(=O)NCCCN2CCC(c3cccc(NC(C)=O)c3)CC2)C(=O)N1` [SNAP-7941] came in with a Ki of 0.002 µM.
`O=C(CCCc1ccccc1)NC[C@@H]1CCCN1CCc1ccccc1` gave a Ki of more than 10 µM.
For `O=C(CCCc1ccccc1)NC[C@H]1CCCN1CCc1ccccc1`, affinity was put at a Ki of 3.1 µM.
`O=C(Cc1csc2ccccc12)NC[C@H]1CCCN1Cc1ccc(Cl)c(Cl)c1` registered a Ki of 9.8 µM.

Broadly, the Ki is the dissociation constant of the complex between target and ligand, obtained from inhibition or displacement. Lower therefore signals higher affinity.
